Assay [1] addresses T1, Corticotropin-releasing factor receptor 1 (Homo sapiens, UniProt P34998).
T1 sequence (P34998 whole entry): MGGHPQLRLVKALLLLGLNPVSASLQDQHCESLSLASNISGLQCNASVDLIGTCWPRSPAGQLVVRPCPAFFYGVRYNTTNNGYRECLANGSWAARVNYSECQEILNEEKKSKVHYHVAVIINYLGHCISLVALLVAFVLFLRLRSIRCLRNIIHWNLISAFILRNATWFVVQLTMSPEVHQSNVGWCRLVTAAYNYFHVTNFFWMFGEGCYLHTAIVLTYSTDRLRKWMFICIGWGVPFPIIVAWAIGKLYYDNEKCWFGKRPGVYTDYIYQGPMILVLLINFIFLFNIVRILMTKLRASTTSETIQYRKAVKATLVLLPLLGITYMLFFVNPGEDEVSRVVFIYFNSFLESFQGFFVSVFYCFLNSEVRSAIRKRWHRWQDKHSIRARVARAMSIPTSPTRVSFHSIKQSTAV
Put plainly: Binding affinity for recombinant human CRF1 receptor.

The target of assay [2] is Corticotropin releasing factor receptor (Rattus norvegicus, UniProt P47866+P35353). Put plainly: Inhibition of CRF-stimulated ACTH release in primary rat anterior pituitary cells. The format is functional, cell-based. The following applies: pituitary gland cell.
Assay [3] concerns the target T1, Corticotropin-releasing factor receptor 1. In words: Inhibition of CRF-stimulated cAMP production in cells expressing CRF1 receptor. The method, boiled down: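 CHO cells expressing the CRF1 receptor; antagonism of CRF-stimulated cAMP production measured over a range of compound concentrations, with IC50 taken from the concentration-response.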

pIC50, pKi: −log10 of the molar value. Bounds are passed on as bounds.

Usually pKi stands for the Ki on a negative log10 scale, so that one unit is a factor of ten. What is called IC50 is the concentration at which inhibition is half-maximal. The low end stands for greater potency in that assay, the high end for weaker potency in that assay. What is called pIC50 is the IC50 on a negative log10 scale, so that one unit is a factor of ten. The low end stands for a high IC50, the high end for a low IC50.

For the compound `CCCN(CC1CC1)c1cc(C(=O)c2c(C)c(C)c(C)c(C)c2C)nc(C)n1`, in assay [1], the pKi is under 5.00.
Still for that read-out and setting: the figure for `CCC(CC)Nc1nc(C)nc(C(=O)c2c(C)cc(C)cc2C)c1C` is 6.66.
In the case of `CCCN(CC1CC1)c1nc(C)nc(C(=O)c2c(C)cc(C)cc2C)c1C`, in assay [1], the pKi was 7.82. In assay [2], this compound displayed an IC50 of 980 nM. The compound further had a pIC50 in assay [3] of 5.92.
`Cc1cc(C)c(C(=O)c2nc(C)nc(N3CCCC3)c2C)c(C)c1`: the negative logarithm of the Ki (pKi) in assay [1] was under 5.00.
On the same count and under the same terms, the figure for `CCCN(CC1CC1)c1cc(C)nc(C(=O)c2c(OC)cc(OC)cc2OC)n1` is 6.20; for `CCCN(CCC)c1nc(C)nc(C(=O)c2c(C)cc(C)cc2C)c1C` it is 7.24.
For the compound `CCCN(CC1CC1)c1nc(C)nc(C(=O)c2c(OC)cc(OC)cc2OC)c1C`, the pKi in assay [1] is 7.42. This compound also had a pIC50 in assay [3] of 6.00.
In the case of `CCCN(CC1CC1)c1nc(C)nc(C(=O)c2c(C)c(C)c(C)c(C)c2C)c1C`, in assay [1], the pKi is 5.29.
Still for that read-out and setting: the figure for `C=CCc1c(C(=O)c2c(C)cc(C)cc2C)nc(C)nc1N(CCC)CC1CC1` is 7.51; for `CCCN(CC1CC1)c1nc(C)nc(C(=O)c2c(CC)cc(CC)cc2CC)c1C` it is 7.89.
On the same count and under the same terms, for `Cc1cc(C)c(C(=O)c2nc(C)nc(N3CCOCC3)c2C)c(C)c1` the value was under 5.00.
With `CCCN(CC1CC1)c1nc(C)nc(C(=O)c2ccccc2C)c1C`, in assay [1], the pKi was 6.09.
Consider `CCN(c1ccccc1)c1nc(C)nc(C(=O)c2c(C)cc(C)cc2C)c1C`, for which, in assay [1], the pKi is 6.33.
On the same count and under the same terms, for `CCCN(CC1CC1)c1nc(C)nc(C(=O)c2c(C)cc(C)cc2C)c1CC` the value was 7.26; for `COC[C@@H]1CCCN1c1nc(C)nc(C(=O)c2c(C)cc(C)cc2C)c1C`, 6.42.
Still for that read-out and setting: the figure for `C=CCN(CC=C)c1nc(C)nc(C(=O)c2c(C)cc(C)cc2C)c1C` is 7.42.
For the compound `CCCN(CC1CC1)c1cc(C(=O)c2c(OC)cc(OC)cc2OC)nc(C)n1`, the pKi in assay [1] is 5.96.
On the same count and under the same terms, for `C=C(c1nc(C)nc(N(CCC)CC2CC2)c1C)c1c(OC)cc(OC)cc1OC` the value was 6.25.
Regarding `CCCN(CC1CC1)c1nc(C)nc(C(O)c2c(CC)cc(CC)cc2CC)c1C` (centres undefined), the pKi in assay [1] was 6.44.
As for `CCCN(CC1CC1)c1nc(C)nc(Cc2c(OC)cc(OC)cc2OC)c1C`, in assay [1], the negative-log Ki (pKi) was 7.59.
With `CCCN(CC1CC1)c1nc(C)nc(C(O)c2c(C)cc(C)cc2C)c1C` (centres undefined), the pKi in assay [1] was 7.10.
On the same count and under the same terms, for `CCCN(CC1CC1)c1nc(C)nc(C(C)(C)c2c(OC)cc(OC)cc2OC)c1C` the value was under 5.00; for `CCCN(CC1CC1)c1cc(C(=O)c2c(C)cc(C)cc2C)nc(C)n1`, 6.70; for `CCCN(CC1CC1)c1nc(C)nc(C(=O)c2ccc(OC)cc2OC)c1C`, 6.09.
The same measure, in the same setting: for `CCCN(CCO)c1nc(C)nc(C(=O)c2c(C)cc(C)cc2C)c1C` the value was 6.27; for `CCCN(CC1CC1)c1nc(C)nc(Nc2c(Cl)cc(Cl)cc2Cl)c1Cl`, 8.57.

The values above are taken from ChEMBL document CHEMBL1149332, “Synthesis of benzoylpyrimidines as antagonists of the corticotropin-releasing factor-1 receptor” (Bioorg Med Chem Lett, 2004).
